Published values pooled from the literature.
FABP4: Fatty acid-binding protein, adipocyte (FABP4, Homo sapiens, UniProt P15090)
ACHE: Acetylcholinesterase (ACHE, Homo sapiens, UniProt P22303)
Sialidase-2: Sialidase-2 (Homo sapiens, UniProt Q9Y3R4)

Compound | target | test | system | setting | measurement | value
O=C(O)C(F)(F)C(F)(F)C(F)(F)C(F)(F)C(F)(F)C(F)(F)C(F)(F)C(F)(F)C(F)(F)F | FABP4 | ligand displacement, fluorescence | – | – | Ki | 1350 nM
Cn1c(=O)n(CCCCN2CCC3(CC2)OCc2ccccc23)c2ccccc21 | Transporter (Slc6a2, Rattus norvegicus, UniProt Q63380) | ligand displacement, radioligand | – | cell membranes | Ki | 232 nM
O=c1cc(CSc2ccc(N=Cc3ccc(Br)cc3)cc2)occ1O | ACHE | enzyme activity, inhibitor | – | – | Ki | 907 nM
CC(C)c1cc2c(c(O)c1O)[C@@]13CCCC(C)(C)[C@@H]1[C@H](OC3=O)[C@H]2O | ACHE | enzyme activity, inhibitor | – | – | Ki | 0.23 nM
CC(=O)c1c(C)c2cnc(Nc3ccc(C4CCN(CCS(C)(=O)=O)CC4)cn3)nc2n(C2CCCC2)c1=O | Cytochrome P450 2C8 (CYP2C8, Homo sapiens, UniProt P10632) | enzyme activity, inhibitor | human, liver microsomes | – | IC50 | > 10000 nM
O=C(O)C(F)(F)C(F)(F)C(F)(F)C(F)(F)C(F)(F)C(F)(F)C(F)(F)F | FABP4 | ligand displacement, fluorescence | – | – | Ki | 1820 nM
CCCCOP(=O)(O)C(C)=O | 1-deoxy-D-xylulose-5-phosphate synthase (dxs, Escherichia coli, UniProt P77488) | enzyme activity, inhibitor | – | – | Ki | 3000 nM
Cc1c(-c2cccnc2)c2ccccc2n1CCCCC(=O)O | FABP4 | ligand displacement, fluorescence | – | – | Kd | 3260 nM
CC(C)(C)CN[C@H]1[C@H]([C@H](O)[C@H](O)CO)OC(C(=O)O)=C[C@@H]1O | Sialidase-2 | enzyme activity, inhibitor | – | – | IC50 | 120000 nM
CC(C)c1cc2c(c(O)c1O)[C@@]1(C(=O)O)CCCC(C)(C)[C@@H]1CC2 | ACHE | enzyme activity, inhibitor | – | – | Ki | 0.58 nM
Cc1cn([C@H]2[C@H]([C@H](O)[C@H](O)CO)OC(C(=O)O)=C[C@@H]2O)nn1 | Sialidase-2 | enzyme activity, inhibitor | – | – | IC50 | 80000 nM
CC1=C(CO)C(=O)O[C@@H]([C@@H](C)[C@H]2CC[C@H]3[C@@H]4C[C@H]5O[C@]56[C@@H](O)C=CC(=O)[C@]6(C)[C@H]4CC[C@]23C)C1 | Importin subunit beta-1 (KPNB1, Homo sapiens, UniProt Q14974, C158A) | binding, MST | – | – | Kd | 90400 nM
Cc1ccccc1C=Nc1ccc(SCc2cc(=O)c(O)co2)cc1 | ACHE | enzyme activity, inhibitor, Ellman | – | – | IC50 | 5300 nM
